Experimental data reported in ChEMBL document CHEMBL1156769, “9-Arylpurines as a novel class of enterovirus inhibitors” (J Med Chem, 2010).
pEC50: −log10 of the molar value.

Tests used:
[1] = Cytotoxicity against human MRC5 cells after 3 days by MTS assay; type: cell-based
Outline: (§1)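 Uninfected cultures in the antiviral-assay setup were exposed to serial compound dilutions for three days at 37 °C. Viability was read by the MTS method. CC50, the concentration inhibiting cell proliferation by 50%, was obtained by linear interpolation; mean ± SD of at least three independent experiments.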

[2] = tested on: Coxsackievirus B3; test: Antiviral activity against Coxsackievirus B3 infected in african green monkey Vero cells assessed as reduction of virus-induced cytopathic effect after 3 days by MTS assay; type: functional, organism-based; settings: Enterovirus B, 72 h
Outline: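 CPE-reduction assay in confluent Vero cells. Serial compound dilutions and 100 CCID50 of CVB3 were added, then incubated 3 days at 37 °C until complete CPE in the virus control. Optical density after MTS/PMS was read at 498 nm relative to uninfected untreated cells. EC50 was interpolated linearly; mean ± SD of at least three independent experiments.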

[3] = Cytotoxicity against african green monkey Vero cells after 3 days by MTS assay; type: cell-based; settings: chlorocebus sabaeus; outline: as §1
[4] = Cytotoxicity against african green monkey Vero cells after 3 days by Cell titer glo luminescent assay; type: cell-based; settings: chlorocebus sabaeus
Outline: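 Uninfected Vero cells were incubated with serial compound dilutions for three days at 37 °C, using the same setup as the antiviral assay. Survival was measured with the CellTiter-Glo luminescent viability assay. CC50 (50% inhibition of proliferation) was determined by linear interpolation; mean ± SD of at least three independent experiments.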

[5] = Cytotoxicity against human HeLa cells after 3 days by MTS assay; type: cell-based; outline: as §1
[6] = tested on: Poliovirus 1; test: Antiviral activity against Poliovirus1 sabin infected in Vero cells assessed as reduction of virus induced cytopathic effect after 3 days by MTS assay; type: functional, cell-based; settings: Enterovirus C, 72 h
Outline: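 Vero cells were grown to confluence at 37 °C and then given serial compound dilutions together with 100 CCID₅₀ virus. After 3 days, once virus controls reached full CPE, cell viability was measured by MTS/PMS as absorbance at 498 nm, relative to uninfected untreated wells. EC₅₀ was interpolated linearly as the concentration giving 50% CPE inhibition. Results are the mean ± SD of three or more independent experiments.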

[7] = Antiviral activity against Coxsackie virus A21 Coe infected in human MRC5 cells assessed as reduction of virus induced cytopathic effect after 3 days by MTS assay; type: functional, cell-based, Human coxsackievirus A21 (strain Coe); settings: Enterovirus C, MRC5, 72 h
Outline: (§2)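 Confluent MRC-5 monolayers were cultured at 37 °C and given serial compound dilutions plus 100 CCID₅₀ virus. EC₅₀ (50% CPE inhibition) was found by linear interpolation. Values are the mean ± SD of at least three independent experiments.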

[8] = tested on: rhinovirus A2; test: Antiviral activity against Rhinovirus 2 infected in human HeLa-R cells assessed as reduction of virus induced cytopathic effect after 3 days by MTS assay; type: functional, organism-based; settings: Rhinovirus A, 72 h
Outline: (§3)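 Rhinoviruses were cultured in HeLa R cells at 35 °C. Confluent cells received serial compound dilutions and 100 CCID50 of virus until complete CPE developed in the virus control. Survival was quantified by MTS/PMS at 498 nm versus uninfected compound-free cells. EC50 was calculated by linear interpolation; mean ± SD of at least three independent experiments.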

[9] = Antiviral activity against Echovirus 11 Gregory assessed as reduction of virus-induced cytopathic effect after 3 days by MTS assay; type: functional, Echovirus 11 (strain Gregory)
Outline: (§4)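 Confluent MRC-5 monolayers received serial compound dilutions plus 100 CCID50 of virus and were incubated 3 days at 37 °C, until full CPE appeared in the untreated virus control. Viability was read by MTS/PMS at 498 nm and compared with uninfected, compound-free cells. EC50 (50% CPE inhibition) was obtained by linear interpolation; mean ± SD of at least three independent experiments.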

[10] = Antiviral activity against Coxsackievirus A16 G10 infected in human MRC5 cells assessed as reduction of virus induced cytopathic effect after 3 days by MTS assay; type: functional, cell-based, Human coxsackievirus A16 (strain G-10); settings: Enterovirus A, MRC5, 72 h; outline: as §4
[11] = Antiviral activity against Enterovirus 71 BrCr infected in human RD cells assessed as reduction of virus induced cytopathic effect after 3 days by MTS assay; type: functional, cell-based, Human enterovirus 71 (strain BRCR); settings: Enterovirus A, 72 h
Outline: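 Virus was cultured in RD cells at 37 °C. Confluent cells were given serial compound dilutions with 100 CCID50 of virus for 3 days, until complete CPE in untreated infected controls. Cell viability was measured by MTS/PMS absorbance at 498 nm. EC50 was derived by linear interpolation; mean ± SD of at least three independent experiments.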

[12] = tested on: rhinovirus B14; test: Antiviral activity against Rhinovirus 14 infected in human HeLa-R cells assessed as reduction of virus induced cytopathic effect after 3 days by MTS assay; type: functional, organism-based; settings: Rhinovirus B, 72 h; outline: as §3
[13] = tested on: Coxsackievirus A24; test: Antiviral activity against Coxsackie virus A24 infected in human MRC5 cells assessed as reduction of virus induced cytopathic effect after 3 days by MTS assay; type: functional, organism-based; settings: Enterovirus C, MRC5, 72 h; outline: as §2
[14] = Antiviral activity against Echovirus 9 Hill assessed as reduction of virus-induced cytopathic effect after 3 days by MTS assay; type: functional, Echovirus 9 (strain Hill); outline: as §4

SMILES	pEC50 [2]	EC90 [2] [µM]	CC50 at 72 h [3] [µM]	also measured
OCc1cccc(-n2cnc3c(Cl)ncnc32)c1	4.85	30	> 100	CC50 at 72 h [1]: 229 µM; CC50 at 72 h [4]: 200 µM; CC50 at 72 h [5]: 175 µM
Cc1ncnc2c1ncn2-c1cccc(CO)c1	< 4.00	–	> 100	–
CC(C)COc1ccc(-n2cnc3c(Cl)ncnc32)cc1	< 4.00	–	> 100	–
CC(=O)c1cccc(-n2nnc3c(Cl)ncnc32)c1	< 4.36	–	44	–
Cc1nc(Cl)c2ncn(-c3cccc(C(C)(C)O)c3)c2n1	5.10	7.4	> 100	CC50 at 72 h [1]: > 250 µM; CC50 at 72 h [4]: > 250 µM; CC50 at 72 h [5]: > 250 µM
COc1cccc(Cn2cnc3ncnc(Cl)c32)c1	4.12	> 100	> 100	–
O=C(c1ccccc1)c1ccc(-n2cnc3c(Cl)ncnc32)cc1	4.17	85	> 100	–
CC(=O)c1cc(-n2cnc3c(Cl)ncnc32)ccc1F	5.03	15	> 100	–
Clc1ncnc2c1ncn2-c1ccc2c(c1)OCO2	< 4.00	–	> 100	–
CNc1ncnc2c1ncn2-c1cccc(CO)c1	< 4.00	–	> 100	–
OCc1ccc(-n2cnc3c(Cl)ncnc32)cc1	4.96	20	> 100	–
CC(=O)c1cccc(-n2cnc3c(Cl)ncnc32)c1	5.14	9.1	> 100	pEC50 [6]: < 4.00; pEC50 [7]: 5.35; pEC50 [8]: < 4.00; pEC50 [9]: < 4.00; pEC50 [10]: 5.57; CC50 at 72 h [1]: 238 µM; pEC50 [11]: < 4.00; pEC50 [12]: < 4.00; pEC50 [13]: 5.57; CC50 at 72 h [4]: > 250 µM; CC50 at 72 h [5]: 144 µM; pEC50 [14]: 5.48
Nc1nc(Cl)c2ncn(-c3cccc(CO)c3)c2n1	4.77	25	> 100	–
COc1ccc(C(C)=O)cc1-n1cnc2c(Cl)nc(C)nc21	< 4.00	–	> 100	–
OCc1cccc(-n2cnc3c(Br)ncnc32)c1	4.66	29	> 100	–
CC(=O)c1cccc(Nc2ncnc(Cl)c2N)c1	< 4.00	–	> 100	–
CC(=O)c1cccc(Nc2nc(C)nc(Cl)c2N)c1	< 4.00	–	> 100	–
CC(=O)c1cccc(-n2c(C)nc3c(Cl)ncnc32)c1	4.91	22	> 100	–

SMILES	pEC50 [2]	EC90 [2] [µM]	CC50 at 72 h [3] [µM]	also measured
CC(=O)c1cccc(-n2cnc3c(Cl)nc(C)nc32)c1	5.06	14	> 100	–
CC(=O)c1cccc(-n2c(C)nc3c(Cl)nc(C)nc32)c1	4.96	15	> 100	–
CC(=O)c1cccc(-n2c(=O)[nH]c3c(Cl)ncnc32)c1	5.03	18	> 100	–
OCc1cccc(-n2cnc3c(Cl)nc(Cl)nc32)c1	< 5.06	–	8.8	–
OCc1cccc(-n2cnc3cncnc32)c1	< 4.00	–	> 100	–
CC(=O)c1ccc(-n2cnc3c(Cl)ncnc32)cc1	4.45	51	> 100	–
COC(=O)c1cccc(-n2cnc3c(Cl)ncnc32)c1	4.95	22	> 100	–
CC(=O)c1cccc(-n2c(=O)[nH]c3c(Cl)nc(C)nc32)c1	5.17	10	> 100	CC50 at 72 h [1]: > 250 µM; CC50 at 72 h [4]: > 250 µM; CC50 at 72 h [5]: > 250 µM
COc1ncnc2c1ncn2-c1cccc(CO)c1	< 4.00	–	> 100	–
COc1cccc(Cn2cnc3c(Cl)ncnc32)c1	4.28	70	> 100	–
COc1ccc(C(C)=O)cc1-n1cnc2c(Cl)ncnc21	< 4.24	–	> 100	–
Cc1nc(Cl)c2[nH]c(=O)n(-c3cccc(C(C)(C)O)c3)c2n1	4.66	29	> 100	–
OCc1cccc(-n2cnc3c(O)ncnc32)c1	< 4.00	–	> 100	–
CC(=O)c1cccc(-n2nnc3c(Cl)nc(C)nc32)c1	< 4.36	–	44	–
CC(C)COc1cccc(-n2cnc3c(Cl)ncnc32)c1	4.54	> 100	> 100	–
COc1cccc(-n2cnc3c(Cl)ncnc32)c1	4.92	22	> 100	–
Fc1cccc(F)c1[C@@H]1SCc2nc3cc(C(F)(F)F)ccc3n21	5.92	–	> 100	–
CC(C)S(=O)(=O)n1c(N)nc2ccc(/C(=N/O)c3ccccc3)cc21 [ENVIROXIME]	6.15	–	> 100	–
